Among the data in ChEMBL document CHEMBL2412970, “Synthesis and anticancer activity of 2,4-disubstituted furo[3,2-b]indole derivatives” (Eur J Med Chem, 2013) are IC50 values, retold here.

Some results are limits rather than exact numbers.

Broadly, the IC50 is the midpoint of a concentration-inhibition curve. Higher therefore signals lower potency.

For one experiment, the system named is HL-60. Nature of the experiment: Cytotoxicity against human HL60 cells after 48 hrs by MTT assay. The class given is functional, cell-based. The following applies: HL-60, 48 h. Summed up:
(§1)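 Cells were treated with a range of concentrations for 48 h. Viability was read by MTT: formazan was dissolved in DMSO and absorbance read at 570 nm. Untreated or 0.1% DMSO cells served as control. Data are mean from three independent experiments. HL-60, H460 and COLO 205 were kept in RPMI-1640 with 10% FBS and penicillin/streptomycin.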
For the compound `COC(=O)c1cc2c(o1)c1ccccc1n2Cc1ccc(F)cc1`, the IC50 is more than 50 µM.

For `OCc1cccc(Cn2c3ccccc3c3oc(CO)cc32)c1`, the IC50 is more than 50 µM.

As to `COC(=O)c1cc2c(o1)c1ccccc1n2Cc1cccc(OC)c1`, the IC50 was more than 50 µM.

In turn, `COC(=O)c1cc2c(o1)c1ccccc1n2C` gave an IC50 of more than 50 µM.

For the compound `O=C(O)c1cc2[nH]c3ccccc3c2o1`, the IC50 is more than 50 µM.

For the compound `OCc1cc2c(o1)c1ccccc1n2Cc1ccc2c(c1)OCO2`, the IC50 is more than 50 µM.

With `COC(=O)c1cc2c(o1)c1ccccc1n2Cc1ccc2c(c1)OCO2`, the IC50 is more than 50 µM.

Compound `COC(=O)c1cc2c(o1)c1ccccc1n2Cc1ccc(C(=O)OC)[se]1` returned an IC50 of more than 25 µM.

`OCc1cc2c(o1)c1ccccc1n2Cc1ccc(Cl)cc1` registered an IC50 of 38.9 µM.

Turning to `OCc1cc2c(o1)c1ccccc1n2Cc1ccc(CO)s1`, the IC50 was more than 50 µM.

Take `OCc1cc2c(o1)c1ccccc1n2Cc1cccc(Cl)c1`: the IC50 is 14.7 µM.

The compound `COC(=O)c1cc2c(o1)c1ccccc1n2Cc1cccc(Cl)c1` yielded an IC50 of more than 50 µM.

With `CCn1c2ccccc2c2oc(C(=O)O)cc21`, the IC50 is more than 50 µM.

In the case of `COC(=O)c1cc2[nH]c3ccccc3c2o1`, the IC50 is more than 50 µM.

Take `COC(=O)c1cc2c(o1)c1ccccc1n2Cc1ccccc1`: the IC50 was more than 50 µM.

`Cn1c2ccccc2c2oc(CO)cc21` returned an IC50 of more than 50 µM.

Take `COC(=O)c1cc2c(o1)c1ccccc1n2Cc1ccc(OC)cc1`: the IC50 is more than 50 µM.

Test system in another experiment: not listed separately
Nature of the experiment: Cytotoxicity against human H460 cells after 48 hrs by MTT assay. The format is functional, cell-based. Particulars: NCI-H460, 48 h. In a few lines: as §1
(In general: Tetrazolium assays rely on reduction of a dye to a coloured formazan, in cell work by metabolically active cells.)
Compound `COC(=O)c1cc2c(o1)c1ccccc1n2Cc1ccc(F)cc1` gave an IC50 of more than 50 µM.

With `OCc1cccc(Cn2c3ccccc3c3oc(CO)cc32)c1`, the IC50 was more than 50 µM.

`COC(=O)c1cc2c(o1)c1ccccc1n2Cc1cccc(OC)c1` registered an IC50 of more than 50 µM.

In turn, `COC(=O)c1cc2c(o1)c1ccccc1n2C` came in with an IC50 of 50 µM.

`O=C(O)c1cc2[nH]c3ccccc3c2o1` registered an IC50 of more than 50 µM.

In turn, `OCc1cc2c(o1)c1ccccc1n2Cc1ccc2c(c1)OCO2` had an IC50 of more than 50 µM.

Regarding `COC(=O)c1cc2c(o1)c1ccccc1n2Cc1ccc2c(c1)OCO2`, the IC50 was more than 50 µM.

With `COC(=O)c1cc2c(o1)c1ccccc1n2Cc1ccc(C(=O)OC)[se]1`, the IC50 was more than 25 µM.

`OCc1cc2c(o1)c1ccccc1n2Cc1ccc(Cl)cc1`: half-maximal inhibition (IC50) required 31.3 µM.

For the compound `OCc1cc2c(o1)c1ccccc1n2Cc1ccc(CO)s1`, the IC50 was more than 50 µM.

The compound `OCc1cc2c(o1)c1ccccc1n2Cc1cccc(Cl)c1` gave an IC50 of 50 µM.

On to `COC(=O)c1cc2c(o1)c1ccccc1n2Cc1cccc(Cl)c1`, for which the IC50 was more than 50 µM.

For `CCn1c2ccccc2c2oc(C(=O)O)cc21`, the IC50 is more than 50 µM.

Compound `COC(=O)c1cc2[nH]c3ccccc3c2o1` yielded a concentration for half-maximal inhibition (IC50) of more than 50 µM.

Consider `COC(=O)c1cc2c(o1)c1ccccc1n2Cc1ccccc1`, for which the IC50 was more than 50 µM.

With `Cn1c2ccccc2c2oc(CO)cc21`, the concentration for half-maximal inhibition (IC50) amounted to 50 µM.

Consider `COC(=O)c1cc2c(o1)c1ccccc1n2Cc1ccc(OC)cc1`, for which the IC50 is more than 50 µM.

Test system in another experiment: not listed separately
The experiment is described as follows: Cytotoxicity against human Hep3B cells after 48 hrs by MTT assay. The format is functional, cell-based, Hep 3B2.
Conditions: not given
In the case of `COC(=O)c1cc2c(o1)c1ccccc1n2Cc1ccc(F)cc1`, the IC50 is more than 50 µM.

`OCc1cccc(Cn2c3ccccc3c3oc(CO)cc32)c1`: the IC50 amounted to 50 µM.

The compound `COC(=O)c1cc2c(o1)c1ccccc1n2Cc1cccc(OC)c1` yielded an IC50 of more than 50 µM.

In turn, `COC(=O)c1cc2c(o1)c1ccccc1n2C` came in with an IC50 of more than 50 µM.

As to `O=C(O)c1cc2[nH]c3ccccc3c2o1`, the IC50 was more than 50 µM.

`OCc1cc2c(o1)c1ccccc1n2Cc1ccc2c(c1)OCO2`: the IC50 was more than 50 µM.

In turn, `COC(=O)c1cc2c(o1)c1ccccc1n2Cc1ccc2c(c1)OCO2` came in with an IC50 of more than 50 µM.

Compound `COC(=O)c1cc2c(o1)c1ccccc1n2Cc1ccc(C(=O)OC)[se]1` came in with an IC50 of more than 25 µM.

With `OCc1cc2c(o1)c1ccccc1n2Cc1ccc(Cl)cc1`, 36.2 µM corresponded to half-maximal inhibition (IC50).

For `OCc1cc2c(o1)c1ccccc1n2Cc1ccc(CO)s1`, the IC50 was more than 50 µM.

`OCc1cc2c(o1)c1ccccc1n2Cc1cccc(Cl)c1`: the IC50 worked out at 29.8 µM.

`COC(=O)c1cc2c(o1)c1ccccc1n2Cc1cccc(Cl)c1` registered an IC50 of more than 50 µM.

In turn, `CCn1c2ccccc2c2oc(C(=O)O)cc21` came in with a half-maximal inhibitory concentration (IC50) of more than 50 µM.

Compound `COC(=O)c1cc2[nH]c3ccccc3c2o1` returned an IC50 of more than 50 µM.

Compound `COC(=O)c1cc2c(o1)c1ccccc1n2Cc1ccccc1` displayed an IC50 of more than 50 µM.

`Cn1c2ccccc2c2oc(CO)cc21`: the IC50 is more than 50 µM.

In turn, `COC(=O)c1cc2c(o1)c1ccccc1n2Cc1ccc(OC)cc1` gave an IC50 of 58.6 µM.

In the next experiment the test system is A498. Nature of the experiment: Cytotoxicity against human A498 cells after 48 hrs by MTT assay. The following applies: A498, 48 h. The format is functional, cell-based.
As for `COC(=O)c1cc2c(o1)c1ccccc1n2Cc1ccc(F)cc1`, the IC50 is more than 50 µM.

`OCc1cccc(Cn2c3ccccc3c3oc(CO)cc32)c1` returned an IC50 of 0.37 µM.

In turn, `COC(=O)c1cc2c(o1)c1ccccc1n2Cc1cccc(OC)c1` returned an IC50 of more than 50 µM.

Take `COC(=O)c1cc2c(o1)c1ccccc1n2C`: the IC50 is more than 50 µM.

As for `O=C(O)c1cc2[nH]c3ccccc3c2o1`, the IC50 was more than 50 µM.

Compound `OCc1cc2c(o1)c1ccccc1n2Cc1ccc2c(c1)OCO2` gave an IC50 of 0.27 µM.

Compound `COC(=O)c1cc2c(o1)c1ccccc1n2Cc1ccc2c(c1)OCO2` had an IC50 of more than 50 µM.

In turn, `COC(=O)c1cc2c(o1)c1ccccc1n2Cc1ccc(C(=O)OC)[se]1` returned an IC50 of more than 50 µM.

As for `OCc1cc2c(o1)c1ccccc1n2Cc1ccc(Cl)cc1`, half-maximal inhibition (IC50) required 0.79 µM.

Take `OCc1cc2c(o1)c1ccccc1n2Cc1ccc(CO)s1`: the IC50 is 0.69 µM.

On to `OCc1cc2c(o1)c1ccccc1n2Cc1cccc(Cl)c1`, for which 1.1 µM corresponded to half-maximal inhibition (IC50).

Compound `COC(=O)c1cc2c(o1)c1ccccc1n2Cc1cccc(Cl)c1` displayed an IC50 of more than 50 µM.

`CCn1c2ccccc2c2oc(C(=O)O)cc21` showed an IC50 of more than 50 µM.

Take `COC(=O)c1cc2[nH]c3ccccc3c2o1`: the IC50 was more than 50 µM.

For the compound `COC(=O)c1cc2c(o1)c1ccccc1n2Cc1ccccc1`, the IC50 was more than 50 µM.

Turning to `OCc1ccc(-c2nn(Cc3ccccc3)c3ccccc23)o1`, it took 0.37 µM to reach half-maximal inhibition (IC50).

`Cn1c2ccccc2c2oc(CO)cc21` showed an IC50 of 4.6 µM.

The compound `COC(=O)c1cc2c(o1)c1ccccc1n2Cc1ccc(OC)cc1` yielded an IC50 of more than 50 µM.

A further experiment relates to Detroit 551. The experiment is described as follows: Cytotoxicity against human Detroit 551 cells after 48 hrs by MTT assay. The following applies: Detroit 551, 48 h. The format is cell-based.
Compound `COC(=O)c1cc2c(o1)c1ccccc1n2Cc1ccc(F)cc1` gave an IC50 of more than 50 µM.

`OCc1cccc(Cn2c3ccccc3c3oc(CO)cc32)c1`: the half-maximal inhibitory concentration (IC50) was more than 50 µM.

For `COC(=O)c1cc2c(o1)c1ccccc1n2Cc1cccc(OC)c1`, the IC50 was more than 50 µM.

As to `COC(=O)c1cc2c(o1)c1ccccc1n2C`, the half-maximal inhibitory concentration (IC50) was more than 50 µM.

Compound `O=C(O)c1cc2[nH]c3ccccc3c2o1` gave an IC50 of more than 50 µM.

As to `OCc1cc2c(o1)c1ccccc1n2Cc1ccc2c(c1)OCO2`, the IC50 is more than 50 µM.

For `COC(=O)c1cc2c(o1)c1ccccc1n2Cc1ccc2c(c1)OCO2`, the IC50 was more than 50 µM.

Compound `COC(=O)c1cc2c(o1)c1ccccc1n2Cc1ccc(C(=O)OC)[se]1` gave an IC50 of more than 25 µM.

The compound `OCc1cc2c(o1)c1ccccc1n2Cc1ccc(Cl)cc1` came in with an IC50 of 44.4 µM.

`OCc1cc2c(o1)c1ccccc1n2Cc1ccc(CO)s1`: the IC50 is more than 50 µM.

Compound `OCc1cc2c(o1)c1ccccc1n2Cc1cccc(Cl)c1` registered a concentration for half-maximal inhibition (IC50) of more than 50 µM.

Take `COC(=O)c1cc2c(o1)c1ccccc1n2Cc1cccc(Cl)c1`: the IC50 was more than 50 µM.

As to `CCn1c2ccccc2c2oc(C(=O)O)cc21`, the IC50 was more than 50 µM.

Turning to `COC(=O)c1cc2[nH]c3ccccc3c2o1`, the IC50 was more than 50 µM.

With `COC(=O)c1cc2c(o1)c1ccccc1n2Cc1ccccc1`, the IC50 is more than 50 µM.

Compound `Cn1c2ccccc2c2oc(CO)cc21` gave an IC50 of more than 50 µM.

For `COC(=O)c1cc2c(o1)c1ccccc1n2Cc1ccc(OC)cc1`, the IC50 was more than 50 µM.

The subject of a further experiment is COLO 205. Nature of the experiment: Cytotoxicity against human COLO205 cells after 48 hrs by MTT assay. The format is functional, cell-based. Particulars: COLO 205, 48 h. In a few lines:
as §1
In turn, `COC(=O)c1cc2c(o1)c1ccccc1n2Cc1ccc(F)cc1` had an IC50 of more than 50 µM.

For the compound `OCc1cccc(Cn2c3ccccc3c3oc(CO)cc32)c1`, the IC50 is more than 50 µM.

In the case of `COC(=O)c1cc2c(o1)c1ccccc1n2Cc1cccc(OC)c1`, the IC50 was more than 50 µM.

In turn, `COC(=O)c1cc2c(o1)c1ccccc1n2C` returned an IC50 of more than 50 µM.

The compound `O=C(O)c1cc2[nH]c3ccccc3c2o1` gave an IC50 of more than 50 µM.

`OCc1cc2c(o1)c1ccccc1n2Cc1ccc2c(c1)OCO2` yielded an IC50 of more than 50 µM.

Compound `COC(=O)c1cc2c(o1)c1ccccc1n2Cc1ccc2c(c1)OCO2` came in with an IC50 of more than 50 µM.

With `COC(=O)c1cc2c(o1)c1ccccc1n2Cc1ccc(C(=O)OC)[se]1`, the IC50 is more than 50 µM.

For `OCc1cc2c(o1)c1ccccc1n2Cc1ccc(Cl)cc1`, it took 8.1 µM to reach half-maximal inhibition (IC50).

`OCc1cc2c(o1)c1ccccc1n2Cc1ccc(CO)s1` displayed an IC50 of more than 50 µM.

`OCc1cc2c(o1)c1ccccc1n2Cc1cccc(Cl)c1` yielded a concentration for half-maximal inhibition (IC50) of 26.4 µM.

The compound `COC(=O)c1cc2c(o1)c1ccccc1n2Cc1cccc(Cl)c1` had an IC50 of more than 50 µM.

With `CCn1c2ccccc2c2oc(C(=O)O)cc21`, the IC50 was more than 50 µM.

In turn, `COC(=O)c1cc2[nH]c3ccccc3c2o1` returned an IC50 of more than 50 µM.

`COC(=O)c1cc2c(o1)c1ccccc1n2Cc1ccccc1` came in with an IC50 of more than 50 µM.

As for `Cn1c2ccccc2c2oc(CO)cc21`, the IC50 is more than 50 µM.

For `COC(=O)c1cc2c(o1)c1ccccc1n2Cc1ccc(OC)cc1`, the IC50 was more than 50 µM.
